UBC13 inh: UBC13 polyubiquitin chain formation inhibitors, primary screen, biochemical, TR-FRET, uHTS | Ubiquitin-conjugating enzyme E2 N (Homo sapiens), P61088 | 0.47% of 330,000 active | inhibition, % at 20 µM | AID 485273, 2010; in the data active = inhibition above about 45%, passing the limit was not always enough
ANO1 block: TMEM16A chloride channel inhibitors, primary screen, cell-based, HTS | 1.2% of 310,000 active | AID 588511, 2011 | normalized B-score (activity score, 25-100; higher = stronger inhibition) at 10 µM | HEK293 TMEM16A/YFP iodide influx fluorescence, ionomycin | Anoctamin-1 (Mus musculus), Q8BHY3;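 active = ratio plate-corrected score three or more library SD toward inhibition, starting fluorescence score within five deviations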;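 note: score derived from kinetic fluorescence span divided by baseline fluorescence per well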
Apaf-1 inh: inhibitors of human Apaf-1 apoptosome, primary screen, biochemical, DEVD-Rh110 fluorescence, uHTS | AID 489030, 2010 | 0.71% of 330,000 active | inhibition, % at 20 µM | Apoptotic protease-activating factor 1 (Homo sapiens), O14727 | reconstituted apoptosome caspase-3 activity; active = inhibition of at least 40% at 20 µM;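 note: plate controls were DMSO wells for no effect and DEVD-CHO caspase inhibitor wells for full effect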
Target sequence (O14727 whole entry, looked up): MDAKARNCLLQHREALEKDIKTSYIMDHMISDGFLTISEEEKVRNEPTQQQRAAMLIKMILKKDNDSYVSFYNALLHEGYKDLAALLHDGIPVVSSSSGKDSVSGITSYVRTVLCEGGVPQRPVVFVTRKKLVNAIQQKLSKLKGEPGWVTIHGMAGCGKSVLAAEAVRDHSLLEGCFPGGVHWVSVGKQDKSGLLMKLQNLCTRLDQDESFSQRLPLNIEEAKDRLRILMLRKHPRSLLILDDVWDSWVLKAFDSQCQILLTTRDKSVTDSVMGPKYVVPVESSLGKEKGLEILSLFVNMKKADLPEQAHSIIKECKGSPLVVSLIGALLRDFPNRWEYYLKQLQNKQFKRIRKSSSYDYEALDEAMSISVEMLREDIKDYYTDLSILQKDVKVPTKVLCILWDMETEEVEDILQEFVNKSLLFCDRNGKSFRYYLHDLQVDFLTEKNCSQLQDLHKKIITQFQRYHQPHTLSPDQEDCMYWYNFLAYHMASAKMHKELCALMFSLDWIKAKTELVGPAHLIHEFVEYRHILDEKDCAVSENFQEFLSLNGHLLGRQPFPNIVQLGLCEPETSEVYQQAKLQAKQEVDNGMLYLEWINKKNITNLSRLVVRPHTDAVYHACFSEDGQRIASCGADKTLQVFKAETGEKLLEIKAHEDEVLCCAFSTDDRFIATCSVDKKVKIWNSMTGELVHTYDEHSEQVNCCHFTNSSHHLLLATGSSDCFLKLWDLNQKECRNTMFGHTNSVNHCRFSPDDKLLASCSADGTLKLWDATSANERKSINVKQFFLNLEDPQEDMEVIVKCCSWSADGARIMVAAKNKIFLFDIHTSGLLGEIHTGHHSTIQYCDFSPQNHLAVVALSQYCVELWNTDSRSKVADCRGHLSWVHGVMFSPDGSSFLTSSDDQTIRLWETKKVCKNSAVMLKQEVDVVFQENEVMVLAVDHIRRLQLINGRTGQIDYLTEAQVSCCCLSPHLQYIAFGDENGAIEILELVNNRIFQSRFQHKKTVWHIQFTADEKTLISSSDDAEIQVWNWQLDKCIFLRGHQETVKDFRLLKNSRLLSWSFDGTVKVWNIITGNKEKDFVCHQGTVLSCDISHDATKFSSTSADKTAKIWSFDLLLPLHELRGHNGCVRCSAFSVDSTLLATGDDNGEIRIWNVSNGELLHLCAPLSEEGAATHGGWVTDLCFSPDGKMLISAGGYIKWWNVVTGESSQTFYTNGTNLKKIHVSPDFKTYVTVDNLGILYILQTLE
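Material: cell-free apoptosome with Apaf-1, procaspase-3 and caspase-9; Buffer or medium: Hepes pH 7.5 with detergent and BSA; Reagent: cytochrome c trigger plus (Z-DEVD)2-Rh110 caspase-3 substrate; Times: compound with Apaf-1, dATP, procaspase-3 30 min, then 50 min reaction, room temperature; Technique: Rh110 fluorescence intensity.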
DNA FID counter: compounds displacing fluorescent DNA intercalator, primary screen, artefact control for HCV NS3 helicase inhibitor project, biochemical, FID fluorescence; DNA fluorescent intercalator displacement; 0.17% of 290,000 active; inhibition, % at 7.9 µM; AID 1845, 2009; in the data active = inhibition above about 37%;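 note: 0% = vehicle and 100% = reference compound; higher means more ethidium bromide displaced from hairpin DNA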
ANO1 activ: TMEM16A chloride channel activators or potentiators, primary screen, cell-based, HTS; HEK293 TMEM16A/YFP-H148Q/I152L, iodide quench fluorescence; active compounds read low; B-score at 10 µM; 0.3% of 340,000 active; AID 623877, 2012;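 active = fluorescence-ratio B-score plate-corrected deviation score at least 3 library SD below zero, with starting fluorescence score within 5 deviations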;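 note: channel opened by trigger with iodide after compound preincubation; score built on the fluorescence ratio of max minus min over baseline; more negative score means more quench and so TMEM16A activation or potentiation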
Casp3 UBC13 ctr: CASP3 inhibitor validation, counterassay for project on UBE2N polyubiquitination blockers, biochemical, one dose; 4% of 1,400 active; Recombinant caspase-3, Caspase-Glo 3/7 luminescence, 60 min; shares compounds with UBC13 inh; inhibition, % at 20 µM;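 active = mean inhibition across replicates above about 26%, limit read from the data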;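 note: plate controls were DMSO with caspase-3 for no effect and DMSO wells lacking enzyme for full effect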
UBC13 conf: UBC13 polyubiquitination inhibitors, single-point retest, confirmation, biochemical, TR-FRET, single concentration; AID 488859, 2010; inhibition, % at 10 µM; 68% of 1,400 active; shares compounds with UBC13 inh; in the data active = inhibition above about 45%
Active calls of the source: *; i = inactive; / = no result given. This is a sample that favours compounds with a hit; in the whole collection about 2.4% have one here.

SMILES	UBC13 inh	ANO1 block	Apaf-1 inh	DNA FID counter	ANO1 activ	Casp3 UBC13 ctr	UBC13 conf
Cc1ccc(C(C(=O)NCC2CCCO2)N(C(=O)c2snc(C(N)=O)c2N)c2ccc(F)cc2)o1 (configuration not stated)	46*	i	13	-43	i	-5	39
COc1cccc(CN2CCNC(=O)C2CC(=O)NCCCn2ccnc2)c1 (configuration not stated)	2	i	7	1	i	/	/
Cc1ccc(-c2nn(-c3ccccc3)cc2CSC(=N)N)cc1	45*	25*	25	24	i	1	48*
CC(=O)Nc1ccc(C(=O)Nc2cccc(S(=O)(=O)N(C)c3ccccc3)c2)cc1	1	/	-4	/	i	/	/
Oc1ccc(C[C@H]2CNCCN2CCCCC2CCCCC2)cc1	58*	i	41*	/	i	-4	26
C#CCOCCOCCOCCNc1nc(N2CCN(C(=O)[C@H]([C@@H](C)CC)n3cc([C@@H](N)CC(C)C)nn3)CC2)nc(N2CCN(C(=O)[C@H]([C@@H](C)CC)n3cc([C@@H](N)CC(C)C)nn3)CC2)n1	66*	i	10	34	i	-1	56*
O=C(NNC(=O)c1nn(-c2ccc(F)cc2)ccc1=O)c1ccc(Cl)cc1	71*	i	-17	-4	i	-3	88*
CN1CCc2c(sc(/N=C/c3c[nH]c4ccccc34)c2C(N)=O)C1	85*	i	-1	1	i	2	-10
Cc1nc(Nc2cnc(/C=C/c3cc(C(=O)Nc4cccc(C(F)(F)F)c4)ccc3C)cn2)cc(N2CCNCC2)n1	88*	i	75*	15	/	5	116*
CCOC(=O)C1C(C(=O)OC)=C(C(=O)OC)c2ccccc2N1S(=O)(=O)C(F)(F)F (configuration not stated)	/	/	16	/	/	/	/
C[C@@H]1C(=O)N(c2ccccc2)[C@@H]1c1ccncc1	/	/	1	/	i	/	/
Cc1ccc2nc(SCC(=O)c3ccc(Cl)s3)[nH]c2c1	1	i	23	-1	i	/	/
Cc1ccc(OCCCC(=O)NNC(=O)c2ccccn2)cc1	56*	/	1	/	i	0	43
Cc1cc(C)cc(OCC(=O)NNC(=O)c2ccccn2)c1	96*	/	-24	/	i	2	85*
CCC(CC)c1nnc(NC(=O)c2cccc(S(=O)(=O)N3CCc4ccccc43)c2)s1	-2	i	5	-20	i	/	/
O=C(CCC(=O)N1CCOc2ccc(Cl)cc21)NCCCN1CCC(Cc2ccccc2)CC1	92*	i	36	18	i	-4	92*
Cc1ccc(-c2nc(NCCCO)c3ccccc3n2)cc1	-4	i	0	14	i	/	/
COc1ccc(N(CC(=O)NCCSc2ccccn2)S(=O)(=O)c2ccccc2)c(OC)c1	3	i	19	-51	i	/	/
CCCc1cc(C(=O)N2CCCC(C(=O)c3cccc4ccccc34)C2)n(C)n1 (configuration not stated)	25	i	-9	-34	i	/	/
CCC(=O)NC(=S)NNC(=O)c1ccc(O)cc1	86*	i	2	-4	i	4	101*
Cc1nc2ccccc2cc1OCc1ccc(Cl)cc1	1	i	7	-10	i	/	/
CCN(CC)Cc1cc2[nH]c3c4ccc(Cl)cc4ncc3c2cc1OC	67*	/	21	59*	i	2	10
FC(F)(F)c1ccc(-c2nnc(-c3ccccn3)c(-c3ccccn3)n2)nc1	0	i	1	-15	i	/	/
O=C(CSc1nc2ccsc2c(=O)n1Cc1ccccc1)NCC1CCCO1 (configuration not stated)	55*	i	3	-20	i	-2	58*
CCCNC(=O)Cn1cnc([N+](=O)[O-])n1	10	i	-6	1	i	/	/
SMILES	UBC13 inh	ANO1 block	Apaf-1 inh	DNA FID counter	ANO1 activ	Casp3 UBC13 ctr	UBC13 conf
CC(=O)n1cc([C@H]2C=C(C(=O)Nc3ccccc3)O[C@@H](OCCCCO)C2)c2ccccc21	69*	i	13	-25	i	2	45
Cc1ccc2oc(C(=O)N3CCN(Cc4ncccc4C)CC3)c(C)c2c1	2	i	12	-39	i	/	/
O=C(c1ccc(-c2cc(O)c3ncccc3c2)cc1)N1CCNCC1	114*	/	18	/	i	-4	117*
Cc1cc(C(=O)COc2cc(F)ccc2[N+](=O)[O-])c(C)n1CC1CCCO1 (configuration not stated)	12	/	-5	/	i	/	/
Cc1ccc(-c2[nH]c3cc(C(=O)NCCCn4ccnc4)ccc3c(=O)c2O)cc1	46*	i	6	/	i	-2	43
COc1cccc(COC(=O)c2ccc3c(=O)n4c(nc3c2)CCC4)c1OC	-1	i	9	/	i	/	/

Source: PubChem (several laboratories)
